Compound activity: PubChem, several laboratories
RGS4 block = inhibitors of human RGS4 | P49798 | HEK293 M3R/RGS4 inducible, Fluo-4 calcium flux; hits give high values; triggered by carbachol at its EC20 | B-score at 10 µM | hit rate 0.45% among 310,000 | AID 463165;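 active = B-score, a plate-corrected calcium signal, over three deviations above library mean, with baseline fluorescence within five deviations of library mean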;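 also: RGS4 expression induced by doxycycline in cells with stable M3 receptor; B-score is computed from the integrated fluorescence ratio over baseline after carbachol; higher B-score means a larger calcium signal and so more RGS4 inhibition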
Target sequence (P49798 whole entry, looked up): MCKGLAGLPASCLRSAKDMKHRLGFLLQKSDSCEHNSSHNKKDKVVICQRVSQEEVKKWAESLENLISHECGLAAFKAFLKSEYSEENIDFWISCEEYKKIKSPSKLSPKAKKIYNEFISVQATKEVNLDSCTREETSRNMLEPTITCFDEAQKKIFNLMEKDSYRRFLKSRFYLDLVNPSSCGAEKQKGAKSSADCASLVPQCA
RGS4 act = RGS4 potentiation or activation; HEK293 M3R/inducible RGS4, carbachol calcium flux Fluo4; hits give low values; B-score at 10 µM; hit rate 0.92% among 310,000;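 active = B-score of the integrated calcium signal more than 4 SD below the library mean, with starting fluorescence not abnormally high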;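 also: negative B-score means reduced calcium response which marks RGS4 activation or potentiation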
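Also added: carbachol at ECmax as muscarinic agonist stimulus; Assay system: HEK293 cells with stable M3R and inducible RGS4; Timing: overnight RGS4 induction, 30 min dye load 37 °C, 20 min compound RT; Measured by: Fluo4-AM (2 µM) calcium-flux fluorescence, kinetic read.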
Hep lipid drop = hepatic lipid droplet formation modulation; AML12 mouse hepatocytes, oleate lipid droplets, BODIPY imaging; inhibition, % at 6.5 µM; hit rate 0.4% among 240,000; AID 1656;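 active = lipid droplet intensity inhibited by at least 50%, with more than 500 cells counted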
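material = mouse AML12 hepatocyte cell line, fixed after treatment | also added = 100 µM oleic acid challenge | doses = compound at 6.5 µM only | schedule = overnight exposure | technique = Image-based BODIPY and DAPI two-channel analysis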
MrgX1 PAM = human MrgX1 positive allosteric modulation, primary screen | Q96LB2 | MrgX1-HEK293, Fluo-4 calcium flux, FDSS; hits give high values | B-score at 10 µM | hit rate 0.63% among 310,000 | AID 588675;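 active = plate-corrected calcium response at least 3 library SD above typical, normal starting fluorescence, not activating the receptor alone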;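 also: compound read alongside a low EC10 to EC30 dose of BAM8-22 agonist; peak minus trough fluorescence over baseline measured at the second addition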
Target sequence (Q96LB2 whole entry, looked up): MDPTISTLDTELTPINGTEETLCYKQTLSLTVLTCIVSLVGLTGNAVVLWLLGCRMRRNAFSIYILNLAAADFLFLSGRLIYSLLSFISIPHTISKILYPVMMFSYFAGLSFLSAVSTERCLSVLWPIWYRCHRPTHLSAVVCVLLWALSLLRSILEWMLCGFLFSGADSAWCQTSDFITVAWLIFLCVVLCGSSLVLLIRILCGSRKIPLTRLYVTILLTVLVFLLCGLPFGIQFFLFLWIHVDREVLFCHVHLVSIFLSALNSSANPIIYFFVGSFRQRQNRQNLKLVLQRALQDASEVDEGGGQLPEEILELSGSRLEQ
MrgX1 antag = human MrgX1 receptor antagonism, primary screen; B-score at 10 µM; MRGX1-HEK293 calcium flux, Fluo-4, BAM8-22 antagonism; hits give low values; hit rate 1.3% among 310,000; Q96LB2;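 active = calcium-response B-score plate-corrected more than 3 library SD below zero, starting fluorescence within 5 deviations, no agonist response on first addition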;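 also: peak minus trough fluorescence over baseline after final BAM8-22 challenge near maximal dose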
MrgX1 ag = activates human MrgX1 receptor signaling; Q96LB2; AID 588627; B-score at 10 µM; MrgX1-HEK293 cells, Fluo-4 calcium fluorescence, agonist mode; hits give high values; hit rate 0.44% among 310,000;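 active = calcium response B-score plate-corrected fluorescence ratio at least 3 library SD, with starting fluorescence B-score inside 5 SD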
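Assay system: stable human MrgX1 HEK293 cell line. Quantity: 15,000 cells per well. Schedule: cells plated overnight, dye loaded 0.5 h 37 °C, 0.5 h room temperature. Detection: Fluo-4 NW calcium-flux fluorescence, kinetic read. Read-out basis: peak-minus-minimum fluorescence over baseline, converted to B scores. Control set: positive and negative control wells on each plate.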
RGS4 block valid = RGS4 inhibitor validation; HEK293 M3R/RGS4, carbachol calcium Fluo-4 fluorescence; carbachol added at its EC20; 0 = buffer wells, 100 = carbachol control; calcium response, % at 10 µM; hit rate 65% among 1,700; shares compounds with RGS4 block;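 active = duplicate-averaged calcium response above the buffer-only control mean plus 5 SD of those controls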;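 also: integrated fluorescence ratio F max minus min over baseline F0; higher response in RGS4-induced cells means RGS4 inhibition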
M3R Ca ctr = counter-screen for RGS4 inhibitors: effect in non-induced cells; activity (percent), % at 10 µM; HEK293 M3R non-induced, carbachol calcium Fluo-4; submaximal (EC20) carbachol stimulus; buffer wells 0%, carbachol control wells 100%; shares compounds with RGS4 block; hit rate 20% among 1,900; call rule not given here;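 also: RGS4 induction absent so cells express M3R without RGS4; higher means more calcium signal and flags a non-specific hit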
M3R basal Ca ctr = second counter-screen for RGS4 inhibitors: non-induced cells without carbachol; AID 493001; HEK293 M3R/RGS4 non-induced, Fluo-4 calcium, no carbachol; normalised: buffer wells 0%, carbachol wells 100%; calcium response (agonist-mode artifact), % at 10 µM; hit rate 22% among 1,900; shares compounds with RGS4 block;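 active = duplicate-averaged calcium rise in uninduced cells above buffer wells' mean plus 5 SD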
MrgX1 ag confirm = human MrgX1 agonism, re-confirmation screen; shares compounds with MrgX1 ag; hit rate 78% among 600; activation, % at 10 µM; MrgX1-HEK293, Fluo-4 calcium fluorescence, FDSS;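 active = calcium signal rise, corrected for plate position, at least 3 library SD high, with starting brightness within 5 such deviations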
MrgX1 PAM conf = human MrgX1 positive allosteric modulation, re-confirmation; MrgX1-HEK293, Fluo-4 calcium fluorescence, FDSS; AID 602413; shares compounds with MrgX1 PAM; hit rate 13% among 1,200; activation (ratio percentage), % at 10 µM;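 active = ratio at least 3 SD above the weak peptide control, stable starting fluorescence, no direct agonism earlier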;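 also: compound followed by low BAM8-22 agonist challenge near EC20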
HEK293 Ca flux = activity in parental HEK293 cells lacking MrgX1; fluorescence ratio F(max-min)/F0 at 10 µM; Fluo-4 calcium fluorescence, FDSS; shares compounds with MrgX1 antag; hit rate 2% among 4,000;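 active = duplicate-averaged calcium fluorescence ratio at least three times the standard deviation of buffer wells, a nonspecific response in parental cells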
HEK293 Ca counter = counter-screen for MrgX1 allosteric activators: effect in parental HEK293 cells. shares compounds with MrgX1 antag. parental HEK293 calcium flux, Fluo-4 fluorescence ratio; hits give high values. fluorescence ratio F(max-min)/F0 at 10 µM. hit rate 0.4% among 4,000;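 active = calcium fluorescence ratio, averaged over duplicates, at least 3 SD of the buffer-well ratio, meaning a nonspecific response in receptor-free cells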;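 also: untransfected parental HEK293 lacking MrgX1 used as counterscreen for MrgX1 allosteric activators; fluorescence change taken during the second addition on a kinetic imager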
HEK293 Ca cntr2 = counter-screen for MrgX1 activators: effect in parental HEK293 cells; Fluo-4 calcium fluorescence (FDSS); hits give high values; fluorescence ratio F(max-min)/F0 at 10 µM; hit rate 8.7% among 4,000; shares compounds with MrgX1 antag; AID 624115;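 active = calcium fluorescence ratio at least three times the spread of buffer wells, meaning a non-specific response in parental cells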
Large screens that a line does not name were inactive (follow-up assays come after a bar, where shown). Only some compounds are listed: those with a hit (about 3.8% of all), similar ones and a draw of the others.

O=C(NC(=S)NC1CCCCCCCCCCC1)c1cccnc1	none (no result: RGS4 block, RGS4 act, Hep lipid drop)
Cc1c(-c2nc(N)nc(Nc3ccccc3F)n2)oc2ccccc12	MrgX1 PAM 16 | M3R Ca ctr inactive | M3R basal Ca ctr inactive | MrgX1 PAM conf 59% | HEK293 Ca flux inactive | HEK293 Ca counter inactive | HEK293 Ca cntr2 inactive
COc1cc(/C=C2/C(=O)NN(c3cccc(Cl)c3)C2=O)cc(OC)c1O	MrgX1 ag 79 | M3R Ca ctr inactive | M3R basal Ca ctr 106% | MrgX1 ag confirm 421% | HEK293 Ca flux inactive | HEK293 Ca counter inactive | HEK293 Ca cntr2 84
NC(=O)CC1C(=O)N(c2ccccc2)C(=S)N1NC(=O)c1ccccc1 (stereo not drawn)	none
O=C1c2ccccc2S(=O)(=O)c2cc(C(=O)N(c3ccccn3)c3ccccn3)ccc21	RGS4 block 4.9, MrgX1 ag 41 | RGS4 block valid 14% | M3R Ca ctr 34% | M3R basal Ca ctr 135% | MrgX1 ag confirm 653% | HEK293 Ca flux inactive | HEK293 Ca counter inactive | HEK293 Ca cntr2 126
O=[N+]([O-])c1ccc(CSc2ncnc3c2ncn3[C@@H]2O[C@H](CO)[C@@H](O)[C@H]2O)cc1	none (no result: RGS4 block, RGS4 act, Hep lipid drop)
COc1ccc(C(=O)c2sc(Nc3ccccc3F)nc2N)cc1	none (no result: Hep lipid drop) | M3R Ca ctr inactive | M3R basal Ca ctr inactive
COc1cc(/C=C2\C(=O)ON=C2c2ccccc2)cc(Br)c1O	RGS4 block 4.7, MrgX1 ag 78 | RGS4 block valid 9.5% | M3R Ca ctr inactive | M3R basal Ca ctr 281% | MrgX1 ag confirm inactive | HEK293 Ca flux inactive | HEK293 Ca counter inactive | HEK293 Ca cntr2 inactive
CCc1ccc(/C=C2\Oc3c(ccc(O)c3CN3CCN(C)CC3)C2=O)cc1	none
CCOC(=O)C(=O)C1=C(N2CCOCC2)/C(=C\c2ccc(F)cc2)CC1	RGS4 block 7.7, MrgX1 ag 27 | RGS4 block valid 7.0% | M3R Ca ctr inactive | M3R basal Ca ctr 21% | MrgX1 ag confirm 220% | HEK293 Ca flux inactive | HEK293 Ca counter inactive | HEK293 Ca cntr2 45
CCOC(=O)CNc1nc(-c2ccncc2)nc2ccccc12	MrgX1 ag 56 (no result: RGS4 block, RGS4 act) | MrgX1 ag confirm 236% | HEK293 Ca flux inactive | HEK293 Ca counter inactive | HEK293 Ca cntr2 47
O=[N+]([O-])c1ccc(N/N=C/c2cccs2)nc1	none (no result: Hep lipid drop)
CCOc1cc(/C=C2\C(=O)ON=C2c2ccccc2)cc(Br)c1O	MrgX1 ag 83 | RGS4 block valid inactive | M3R Ca ctr inactive | M3R basal Ca ctr 322% | MrgX1 ag confirm inactive | HEK293 Ca flux inactive | HEK293 Ca counter inactive | HEK293 Ca cntr2 inactive
